Data as given in ChEMBL document CHEMBL1134691, “3-Phenyl-5-acyloxymethyl-2H,5H-furan-2-ones: synthesis and biological activity of a novel group of potential antifungal drugs” (2001).
Values after ≈ are worked out from the molar mass of the structure shown.

Tests used:
Trichosporon beigelii [1] = test: Inhibition of Trichosporon beigelli 1188 for 24 hours in vitro.; format: functional; settings: Trichosporon beigelii, 24 h; read-out: MIC
Method in brief: (§1)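 Microdilution following NCCLS M27-A. Medium: RPMI 1640 with L-glutamine, 0.165 M MOPS, pH 7.0. Final inoculum 5 × 10^3 cfu/mL. Compounds dissolved in DMSO, final ≤2%, serially halved from 1000 to 0.24 µmol/L. Incubated at 35 °C and read at 24 and 48 h. MIC defined as 80% inhibition of control growth; run twice in duplicate.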

Nakaseomyces glabratus [2] = test: Inhibition of Candida glabrata 20/I growth for 48 hours in vitro.; format: functional; settings: Nakaseomyces glabratus, 48 h; read-out: MIC
Method in brief: (§2)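 NCCLS M27-A broth microdilution in RPMI 1640 with L-glutamine and 0.165 M MOPS, pH 7.0. Isolates kept on Sabouraud dextrose agar. Inoculum 5 × 10^3 cfu/mL final. Compounds were diluted in DMSO (≤2% final) and tested in 2-fold dilutions of 1000–0.24 µmol/L. Incubation at 35 °C, OD540 read at 24 and 48 h. MIC = 80% growth inhibition versus control; assays run twice in duplicate.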

Pichia kudriavzevii [3] = test: Inhibition of Candida krusei E28 growth for 48 hours in vitro.; format: functional; settings: Pichia kudriavzevii, 48 h; read-out: MIC; method in brief: as §2
[4] = Inhibition of Trichophyton mentagrophytes 445 growth for 120 hours in vitro.; format: functional, Arthroderma benhamiae; settings: Trichophyton benhamiae, 120 h; read-out: MIC
Method in brief: (§3)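 Dermatophyte grown in MOPS-buffered (0.165 M, pH 7.0) RPMI 1640 containing L-glutamine, in an M27-A microdilution format. Inoculum 5 × 10^3 cfu/mL final. Compounds from DMSO stocks (≤2% final), 2-fold dilutions 1000–0.24 µmol/L. Incubated at 35 °C, growth judged visually at 72 and 120 h. MIC endpoint is 80% inhibition relative to control; measured twice in duplicate.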

Candida tropicalis [5] = test: Inhibition of Candida tropicalis 156 growth for 48 hours in vitro.; format: functional; settings: Candida tropicalis, 48 h; read-out: MIC; method in brief: as §2
Clavispora lusitaniae [6] = test: Inhibition of Candida lusitaniae 2446/I growth for 48 hours in vitro.; format: functional; settings: Clavispora lusitaniae, 48 h; read-out: MIC; method in brief: as §2
Trichosporon beigelii [7] = test: Inhibition of Trichosporon beigelli 1188 for 48 hours in vitro.; format: functional; settings: Trichosporon beigelii, 48 h; read-out: MIC; method in brief: as §1
Candida albicans [8] = test: Inhibition of Candida albicans ATCC 44859 growth for 24 hours in vitro.; format: functional; settings: Candida albicans, ATCC 44859, 24 h; read-out: MIC; method in brief: as §2
Candida parapsilosis [9] = test: Inhibition of Candida parapsilosis ATCC 22019 growth for 24 hours in vitro.; format: functional; settings: Lodderomyces parapsilosis, ATCC 22019, 24 h; read-out: MIC; method in brief: as §2
Aspergillus fumigatus [10] = test: Inhibition of Aspergillus fumigatus 231 growth for 24 hours in vitro.; format: functional; settings: Aspergillus fumigatus, 24 h; read-out: MIC
Method in brief: (§4)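 Filamentous isolates tested by microdilution per NCCLS M27-A in RPMI 1640 plus L-glutamine, buffered with 0.165 M MOPS to pH 7.0. Final inoculum 5 × 10^3 cfu/mL. Compounds in DMSO (final ≤2%), 2-fold series over 1000–0.24 µmol/L. Plates held at 35 °C and read visually after 24 and 48 h. MIC taken as 80% inhibition of control growth; determined twice in duplicate.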

Lichtheimia corymbifera [11] = test: In vitro inhibition of Absidia corymbifera 272 growth for 24 hours.; format: functional; settings: Lichtheimia corymbifera, 24 h; read-out: MIC; method in brief: as §4
Candida albicans [12] = test: Inhibition of Candida albicans ATCC 90028 for 48 hours in vitro.; format: functional; settings: Candida albicans, ATCC 90028, 48 h; read-out: MIC; method in brief: as §2
Lichtheimia corymbifera [13] = test: In vitro inhibition of Absidia corymbifera 272 growth for 48 hours.; format: functional; settings: Lichtheimia corymbifera, 48 h; read-out: MIC; method in brief: as §4
Aspergillus fumigatus [14] = test: Inhibition of Aspergillus fumigatus 231 growth for 48 hours in vitro.; format: functional; settings: Aspergillus fumigatus, 48 h; read-out: MIC; method in brief: as §4
Clavispora lusitaniae [15] = test: Inhibition of Candida lusitaniae 2446/I growth for 24 hours in vitro.; format: functional; settings: Clavispora lusitaniae, 24 h; read-out: MIC; method in brief: as §2
[16] = Inhibition of Trichophyton mentagrophytes 445 growth for 72 hours in vitro.; format: functional, Arthroderma benhamiae; settings: Trichophyton benhamiae, 72 h; read-out: MIC; method in brief: as §3
Pichia kudriavzevii [17] = test: Inhibition of Candida krusei ATCC 6258 growth for 24 hours in vitro.; format: functional; settings: Pichia kudriavzevii, ATCC 6258, 24 h; read-out: MIC; method in brief: as §2
Candida parapsilosis [18] = test: Inhibition of Candida parapsilosis ATCC 22019 growth for 48 hours in vitro.; format: functional; settings: Lodderomyces parapsilosis, ATCC 22019, 48 h; read-out: MIC; method in brief: as §2
Pichia kudriavzevii [19] = test: Inhibition of Candida krusei E28 growth for 24 hours in vitro.; format: functional; settings: Pichia kudriavzevii, 24 h; read-out: MIC; method in brief: as §2
Candida tropicalis [20] = test: Inhibition of Candida tropicalis 156 growth for 24 hours in vitro.; format: functional; settings: Candida tropicalis, 24 h; read-out: MIC; method in brief: as §2
Pichia kudriavzevii [21] = test: Inhibition of Candida krusei ATCC 6258 growth for 48 hours in vitro.; format: functional; settings: Pichia kudriavzevii, ATCC 6258, 48 h; read-out: MIC; method in brief: as §2
Candida albicans [22] = test: Inhibition of Candida albicans ATCC 44859 growth for 48 hours in vitro.; format: functional; settings: Candida albicans, ATCC 44859, 48 h; read-out: MIC; method in brief: as §2
Candida albicans [23] = test: Inhibition of Candida albicans ATCC 90028 for 24 hours in vitro.; format: functional; settings: Candida albicans, ATCC 90028, 24 h; read-out: MIC; method in brief: as §2
Nakaseomyces glabratus [24] = test: Inhibition of Candida glabrata 20/I growth for 24 hours in vitro.; format: functional; settings: Nakaseomyces glabratus, 24 h; read-out: MIC; method in brief: as §2

MIC (Trichosporon beigelii [1])	MIC (Nakaseomyces glabratus [2])	MIC (Pichia kudriavzevii [3])	MIC [4]	MIC (Candida tropicalis [5])	MIC (Clavispora lusitaniae [6])	MIC (Trichosporon beigelii [7])	MIC (Candida albicans [8])	MIC (Candida parapsilosis [9])	MIC (Aspergillus fumigatus [10])	MIC (Lichtheimia corymbifera [11])	MIC (Candida albicans [12])	MIC (Lichtheimia corymbifera [13])	MIC (Aspergillus fumigatus [14])	MIC (Clavispora lusitaniae [15])	MIC [16]	MIC (Pichia kudriavzevii [17])	MIC (Candida parapsilosis [18])	MIC (Pichia kudriavzevii [19])	MIC (Candida tropicalis [20])	Compound	other results
62.5 µM (≈ 16.4 µg/mL)	31.2 µM (≈ 8.2 µg/mL)	125 µM (≈ 32.8 µg/mL)	7.81 µM (≈ 2.05 µg/mL)	62.5 µM (≈ 16.4 µg/mL)	62.5 µM (≈ 16.4 µg/mL)	62.5 µM (≈ 16.4 µg/mL)	< 0.98 µM	31.2 µM (≈ 8.2 µg/mL)	3.91 µM (≈ 1.03 µg/mL)	62.5 µM (≈ 16.4 µg/mL)	31.2 µM (≈ 8.2 µg/mL)	62.5 µM (≈ 16.4 µg/mL)	31.2 µM (≈ 8.2 µg/mL)	31.2 µM (≈ 8.2 µg/mL)	7.81 µM (≈ 2.05 µg/mL)	62.5 µM (≈ 16.4 µg/mL)	62.5 µM (≈ 16.4 µg/mL)	62.5 µM (≈ 16.4 µg/mL)	31.2 µM (≈ 8.2 µg/mL)	COc1ccc(C2=CC(COC(C)=O)OC2=O)cc1 (stereo not drawn)	MIC (Pichia kudriavzevii [21]): 125 µM (≈ 32.8 µg/mL); MIC (Candida albicans [22]): 15.6 µM (≈ 4.1 µg/mL); MIC (Candida albicans [23]): 31.2 µM (≈ 8.2 µg/mL); MIC (Nakaseomyces glabratus [24]): 31.2 µM (≈ 8.2 µg/mL)
1.95 µM (≈ 0.587 µg/mL)	0.98 µM (≈ 0.295 µg/mL)	3.91 µM (≈ 1.18 µg/mL)	0.98 µM (≈ 0.295 µg/mL)	7.81 µM (≈ 2.35 µg/mL)	1.95 µM (≈ 0.587 µg/mL)	7.81 µM (≈ 2.35 µg/mL)	0.49 µM (≈ 0.148 µg/mL)	3.91 µM (≈ 1.18 µg/mL)	0.98 µM (≈ 0.295 µg/mL)	15.6 µM (≈ 4.71 µg/mL)	3.91 µM (≈ 1.18 µg/mL)	15.6 µM (≈ 4.71 µg/mL)	7.81 µM (≈ 2.35 µg/mL)	1.95 µM (≈ 0.587 µg/mL)	0.98 µM (≈ 0.295 µg/mL)	3.91 µM (≈ 1.18 µg/mL)	7.81 µM (≈ 2.35 µg/mL)	3.91 µM (≈ 1.18 µg/mL)	3.91 µM (≈ 1.18 µg/mL)	CC(=O)OCC1C=C(c2ccc(Cl)c(Cl)c2)C(=O)O1 (stereo not drawn)	MIC (Pichia kudriavzevii [21]): 7.81 µM (≈ 2.35 µg/mL); MIC (Candida albicans [22]): 3.91 µM (≈ 1.18 µg/mL); MIC (Candida albicans [23]): 3.91 µM (≈ 1.18 µg/mL); MIC (Nakaseomyces glabratus [24]): 0.98 µM (≈ 0.295 µg/mL)
